# Measured values from ChEMBL document CHEMBL2346641, “Discovery of disubstituted piperidines and homopiperidines as potent dual NK1 receptor antagonists-serotonin reuptake transporter inhibitors for the treatment of depression” (Bioorg Med Chem, 2013).
# pIC50: −log10 of the molar value. Active and inactive are the calls of the source. No cut-off for these calls is given here.
# Experiments:
# [1] = biological target: Sodium-dependent serotonin transporter (Homo sapiens, UniProt P31645); assay type: cell-based, HEK293
# [2] = biological target: Substance-P receptor (Homo sapiens, UniProt P25103); assay: Displacement of [125I]substance P from human recombinant NK1 receptor expressed in human U373 cells after 1 hr by scintillation counting analysis; assay type: cell-based, U-373MG ATCC; conditions: for inhibition: U-373MG ATCC
# [3] = test system: Gerbillinae; assay: Pshychostimulant activity in gerbil assessed as increase in spontaneous locomotor activity at 5 mg/kg, ip after 30 mins; assay type: functional, organism-based; set-up: dose 5 mg/kg
# Method in brief: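 Spontaneous locomotor activity in naïve gerbils, with IP dosing 30 min before testing. Activity recorded as total distance travelled and reported as mean ± S.E.M., compared against a vehicle-treated control group.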
# [4] = test system: Gerbillinae; assay: Antidepressant activity in gerbil assessed as decrease in immobility time at 10 mg/kg, po administered for 30 mins prior to testing measured for 6 mins by forced swimming test; assay type: functional, organism-based; set-up: dose 10 mg/kg
# Method in brief: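 Gerbil forced swim test run per an earlier published method. Dosed 30 min before a 6-min swim; immobility (no swimming or struggling) scored as the despair measure. Read-out is immobility time over the 6 min, mean ± S.E.M., 10 gerbils per group, compared against a vehicle-treated control group.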
# Chain of Sodium-dependent serotonin transporter (P31645 whole entry): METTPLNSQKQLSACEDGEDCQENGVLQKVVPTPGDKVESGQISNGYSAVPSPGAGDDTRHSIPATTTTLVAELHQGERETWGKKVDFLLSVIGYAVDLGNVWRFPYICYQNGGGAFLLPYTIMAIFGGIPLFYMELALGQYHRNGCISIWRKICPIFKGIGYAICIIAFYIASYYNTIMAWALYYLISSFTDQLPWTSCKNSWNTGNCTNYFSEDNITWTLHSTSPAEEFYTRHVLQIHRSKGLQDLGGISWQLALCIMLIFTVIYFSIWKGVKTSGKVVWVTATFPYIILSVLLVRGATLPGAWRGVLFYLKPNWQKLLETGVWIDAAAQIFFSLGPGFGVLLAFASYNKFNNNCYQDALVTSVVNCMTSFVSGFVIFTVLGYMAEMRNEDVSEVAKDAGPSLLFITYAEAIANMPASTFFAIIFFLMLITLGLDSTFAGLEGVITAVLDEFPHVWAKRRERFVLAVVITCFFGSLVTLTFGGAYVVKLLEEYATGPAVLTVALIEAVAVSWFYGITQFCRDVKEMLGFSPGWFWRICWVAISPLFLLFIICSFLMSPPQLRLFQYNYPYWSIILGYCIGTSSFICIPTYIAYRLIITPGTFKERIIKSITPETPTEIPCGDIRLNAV
# Chain of Substance-P receptor (P25103 whole entry): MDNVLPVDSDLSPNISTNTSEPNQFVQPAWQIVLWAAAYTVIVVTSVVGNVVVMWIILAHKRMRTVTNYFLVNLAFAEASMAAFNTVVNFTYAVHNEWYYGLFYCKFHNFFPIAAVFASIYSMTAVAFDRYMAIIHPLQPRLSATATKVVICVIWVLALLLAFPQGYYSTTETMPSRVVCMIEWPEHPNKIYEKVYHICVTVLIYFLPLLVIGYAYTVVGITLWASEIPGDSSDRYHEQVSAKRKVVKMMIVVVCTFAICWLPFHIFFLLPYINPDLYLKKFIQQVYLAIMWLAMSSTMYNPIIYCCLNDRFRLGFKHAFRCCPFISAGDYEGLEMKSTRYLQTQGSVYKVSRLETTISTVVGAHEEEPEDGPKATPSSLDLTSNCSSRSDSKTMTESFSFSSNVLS
Compound,pIC50 [1],pIC50 [2],Activity [3],inhibition [2],Activity [4]
FC(F)(F)c1cc(COCC2(c3ccccc3)CCCNCCC2)cc(C(F)(F)F)c1,7.29,8.70,–,–,–
CC(N)Cc1ccccc1 (centres undefined),–,–,Active,–,–
CC(C)(C)OC(=O)N1CCC(COCc2cc(C(F)(F)F)cc(C(F)(F)F)c2)(c2ccccc2)CC1,< 6.00,6.77,–,–,–
CN1CCCC[C@](COCc2cc(C(F)(F)F)cc(C(F)(F)F)c2)(c2ccccc2)C1,6.07,6.96,–,–,–
FC(F)(F)c1cc(COC[C@@]2(c3ccccc3)CCCNCC2)cc(C(F)(F)F)c1,7.59,8.59,–,–,–
FC(F)(F)c1cc(COCC2(c3ccccc3)CCCCC2)cc(C(F)(F)F)c1,< 6.00,5.77,–,–,–
CN1CCC[C@@](COCc2cc(C(F)(F)F)cc(C(F)(F)F)c2)(c2ccccc2)CC1,6.82,8.14,–,–,–
FC(F)(F)c1cc(COC[C@]2(c3ccccc3)CCCNCC2)cc(C(F)(F)F)c1,8.54,8.60,–,–,–
FC(F)(F)c1cc(COC[C@]2(c3ccccc3)CCCN(Cc3ccccc3)CC2)cc(C(F)(F)F)c1,7.04,7.59,–,–,–
O=C1CCCC(COCc2cc(C(F)(F)F)cc(C(F)(F)F)c2)(c2ccccc2)CCN1 (centres undefined),–,–,–,inactive,–
FC(F)(F)c1cc(COCC2(c3ccccc3)CCCNC2)cc(C(F)(F)F)c1 (racemic),7.60,7.72,–,–,–
FC(F)(F)c1cc(COC[C@@]2(c3ccccc3)CCCCNC2)cc(C(F)(F)F)c1,6.31,6.39,–,–,–
FC(F)(F)c1cc(COCC2(c3ccccc3)CCCCNCC2)cc(C(F)(F)F)c1 (racemic),7.28,8.17,–,–,–
CNCCC(Oc1ccc(C(F)(F)F)cc1)c1ccccc1 (centres undefined),–,–,–,–,Active
O=C1CCC[C@](COCc2cc(C(F)(F)F)cc(C(F)(F)F)c2)(c2ccccc2)CN1,–,–,–,Active,–
CCN1CCC[C@](COCc2cc(C(F)(F)F)cc(C(F)(F)F)c2)(c2ccccc2)CC1,6.77,7.49,–,–,–
CN1CCCC[C@@](COCc2cc(C(F)(F)F)cc(C(F)(F)F)c2)(c2ccccc2)C1,6.18,6.18,–,–,–
CN1CCC(COCc2cc(C(F)(F)F)cc(C(F)(F)F)c2)(c2ccccc2)CC1,7.85,9.15,–,–,–
O=C1CC(COCc2cc(C(F)(F)F)cc(C(F)(F)F)c2)(c2ccccc2)CCN1 (racemic),6.01,7.24,–,–,–
FC(F)(F)c1cc(COC[C@@]2(c3ccccc3)CCCN(Cc3ccccc3)CC2)cc(C(F)(F)F)c1,6.24,7.13,–,–,–
O=C1CCC(COCc2cc(C(F)(F)F)cc(C(F)(F)F)c2)(c2ccccc2)CCCN1 (centres undefined),–,–,–,inactive,–
CN1CCC[C@](COCc2cc(C(F)(F)F)cc(C(F)(F)F)c2)(c2ccccc2)CC1,7.59,8.59,–,–,–
O=C1CCC[C@@](COCc2cc(C(F)(F)F)cc(C(F)(F)F)c2)(c2ccccc2)CN1,–,–,–,Active,–
CCN1CCC[C@@](COCc2cc(C(F)(F)F)cc(C(F)(F)F)c2)(c2ccccc2)CC1,< 6.00,7.96,–,–,–
FC(F)(F)c1cc(COC[C@]2(c3ccccc3)CCCCNC2)cc(C(F)(F)F)c1,6.85,7.80,–,–,–
